ChEMBL document CHEMBL4325897, “Discovery, synthesis of novel fusidic acid derivatives possessed amino-terminal groups at the 3-hydroxyl position with anticancer activity” (Eur J Med Chem, 2019)
The source made the active and inactive calls. The rule behind the calls is not given here.

How the values were obtained:
HeLa [1] = experiment: Antitumor activity against human HeLa cells xenografted in BALB/c mouse assessed as tumor growth inhibition at 25 mg/kg, ig bid measured every 3 days relative to control; assay type: functional; settings: po, 72 h, read-out: TGI
MKN-45 [2] = experiment: Cytotoxicity against human MKN45 cells assessed as cell viability at 5 uM after 72 hrs by MTT assay relative to control; assay type: functional; settings: MKN-45, 72 h, read-out: Activity
In short: (§1)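 Cells grown in DMEM with 10% heat-inactivated FCS and penicillin/streptomycin at 37 °C, 5% CO2, and used in log phase. Seeded in 96-well plates and exposed to compounds at 5 μM and 1.5 μM for 72 h. MTT added, formazan dissolved in DMSO, OD read at 570 nm, and survival rate calculated. Average of at least three independent experiments.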

[3] = Toxicity in BALB/c mouse xenografted with human HeLa cells assessed as body weight at 25 mg/kg, ig bid measured every 3 days (reference value: 21.2 +/- 1.5 g); assay type: organism-based; settings: in vivo, po, 72 h
U-87 MG [4] = experiment: Cytotoxicity against human U87 cells assessed as cell viability at 5 uM after 72 hrs by MTT assay relative to control; assay type: functional, U-87MG ATCC; settings: read-out: Activity; in short: as §1
HeLa [5] = experiment: Induction of apoptosis in human HeLa cells assessed as increase in early apoptotic cells at 2 uM after 24 hrs by TUNEL staining based fluorescence microscopic analysis; assay type: functional, cell-based
In short: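 HeLa cells seeded at 2×10^4 cells/well on cover slips and grown 24 h, then treated at 2 μM for 24 h. Fixed, permeabilized, and incubated with TUNEL reaction mixture (labeling enzyme plus labeled dUTP) at 37 °C for 1 h. DAPI counterstain, and TUNEL-positive cells viewed by fluorescence microscopy.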

[6] = Cytotoxicity against human JHH7 cells assessed as reduction in cell viability after 72 hrs by MTT assay; assay type: functional, cell-based; settings: JHH7, 72 h
HeLa [7] = experiment: Inhibition of protein synthesis in human HeLa cells assessed as decrease in puromycin-incorporated neo-synthesized proteins preincubated for 2 hrs followed by puromycin addition and measured after 10 mins by chemiluminescence assay; assay type: functional, cell-based
In short: (§2)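 HeLa cells at 70-80% confluence treated with compound for 2 h (range 1-10 μM), then pulsed with 10 μg/mL puromycin for 10 min. After ice-cold PBS washes, lysates run on SDS-PAGE and immunoblotted with anti-puromycin antibody (1:100, overnight, 4 °C) and HRP anti-mouse IgG. Read by enhanced chemiluminescence.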

HeLa [8] = experiment: Induction of apoptosis in human HeLa cells assessed as increase in ratio of sub-G0 to G1 phase at 5 uM after 48 to 72 hrs by propidium iodide staining based FACS analysis; assay type: functional, cell-based
[9] = Cytotoxicity against human KBV cells assessed as cell viability at 1.5 uM after 72 hrs by MTT assay relative to control; assay type: functional; settings: read-out: Activity; in short: as §1
MKN-45 [10] = experiment: Cytotoxicity against human MKN45 cells assessed as cell viability at 1.5 uM after 72 hrs by MTT assay relative to control; assay type: functional; settings: MKN-45, 72 h, read-out: Activity; in short: as §1
HeLa [11] = experiment: Cytotoxicity against human HeLa cells assessed as reduction in cell viability after 72 hrs by MTT assay; assay type: functional, cell-based
MKN-45 [12] = experiment: Cytotoxicity against human MKN45 cells assessed as reduction in cell viability after 72 hrs by MTT assay; assay type: functional, cell-based; settings: MKN-45, 72 h
HeLa [13] = experiment: Cytotoxicity against human HeLa cells assessed as cell viability at 5 uM after 72 hrs by MTT assay relative to control; assay type: functional; settings: read-out: Activity; in short: as §1
[14] = Cytotoxicity against human KBV cells assessed as cell viability at 5 uM after 72 hrs by MTT assay relative to control; assay type: functional; settings: read-out: Activity; in short: as §1
U-87 MG [15] = experiment: Cytotoxicity against human U87 cells assessed as cell viability at 1.5 uM after 72 hrs by MTT assay relative to control; assay type: functional, U-87MG ATCC; settings: read-out: Activity; in short: as §1
HeLa [16] = experiment: Antitumor activity against human HeLa cells xenografted in BALB/c mouse assessed as tumor growth inhibition at 50 mg/kg, ig bid measured every 3 days relative to control; assay type: functional; settings: po, 72 h, read-out: TGI
[17] = Toxicity in BALB/c mouse xenografted with human HeLa cells assessed as body weight at 50 mg/kg, ig bid measured every 3 days (reference value: 21.2 +/- 1.5 g); assay type: organism-based; settings: in vivo, po, 72 h
HeLa [18] = experiment: Cytotoxicity against human HeLa cells assessed as cell viability at 1.5 uM after 72 hrs by MTT assay relative to control; assay type: functional; settings: read-out: Activity; in short: as §1
[19] = Cytotoxicity against human KBV cells assessed as reduction in cell viability after 72 hrs by MTT assay; assay type: functional, cell-based
U-87 MG [20] = experiment: Cytotoxicity against human U87 cells assessed as reduction in cell viability after 72 hrs by MTT assay; assay type: functional, cell-based, U-87MG ATCC
HeLa [21] = experiment: Inhibition of protein synthesis in human HeLa cells assessed as decrease in puromycin-incorporated neo-synthesized proteins at 5 uM preincubated for 2 hrs followed by puromycin addition and measured after 10 mins by chemiluminescence assay; assay type: functional, cell-based; in short: as §2
[22] = Cytotoxicity against HEK293 cells assessed as reduction in cell viability after 72 hrs by MTT assay; assay type: cell-based; settings: human
Staphylococcus aureus = experiment: Antibacterial activity against Staphylococcus aureus; assay type: functional

| Structure (SMILES) | viability at 5 µM (MKN-45 [2]) [%] | viability at 5 µM (U-87 MG [4]) [%] | Activity (HeLa [5]) | IC50 [6] [µM] | Activity (HeLa [8]) | viability at 1.5 µM [9] [%] | viability at 1.5 µM (MKN-45 [10]) [%] | IC50 (HeLa [11]) [µM] | IC50 (MKN-45 [12]) [µM] | viability at 5 µM (HeLa [13]) [%] | viability at 5 µM [14] [%] | viability at 1.5 µM (U-87 MG [15]) [%] | viability at 1.5 µM (HeLa [18]) [%] | IC50 [19] [µM] | IC50 (U-87 MG [20]) [µM] | other results |
| --- | --- | --- | --- | --- | --- | --- | --- | --- | --- | --- | --- | --- | --- | --- | --- | --- |
| CC(=O)O[C@H]1C[C@@]2(C)[C@@H](C[C@@H](O)[C@H]3[C@@]4(C)CC[C@@H](OC(=O)CCN)[C@@H](C)[C@@H]4CC[C@@]32C)/C1=C(\CCC=C(C)C)C(=O)OCc1ccccc1 | 5 | 9 | Active | 3.18 | Active | 14 | 23 | 3.57 | 1.28 | 13 | 12 | 10 | 32 | 1.26 | 2.4 | inhibition in vivo at 25 mg/kg (HeLa [1]): 35.4%; Activity [3]: 20.4 g; inhibition (HeLa [7]): Dose-dependent effect; inhibition in vivo at 50 mg/kg (HeLa [16]): 45.5%; Activity [17]: 20.5 g |
| CC(=O)O[C@H]1C[C@@]2(C)[C@@H](C[C@@H](O)[C@H]3[C@@]4(C)CC[C@@H](O)[C@@H](C)[C@@H]4CC[C@@]32C)/C1=C(\CCC=C(C)C)C(=O)O [FUSIDIC ACID] | 83 | 87 | inactive | > 100 | inactive | 71 | 80 | > 100 | > 100 | 73 | 67 | 92 | 70 | > 100 | > 100 | inhibition (HeLa [21]): inactive; CC50 at 72 h [22]: > 32 µg/mL; MIC (Staphylococcus aureus): ≤ 0.25 µg/mL |
